Assay results from ChEMBL document CHEMBL2069204, “N-1-Alkyl-2-oxo-2-aryl amides as novel antagonists of the TRPA1 receptor” (Bioorg Med Chem Lett, 2012).
≈ marks a conversion by molar mass, not a printed value. Calls of active or inactive are those of the source. The calls are words filed in the database; no cut-off is given here.

Key:
[1] = molecular target: T1, Transient receptor potential cation channel subfamily A member 1 (Homo sapiens, UniProt O75762); experiment: Antagonist activity at human TRPA1 expressed in HEK293 cells assessed as inhibition of Zn2+-induced intracellular calcium flux by FLIPR assay; type: functional, cell-based
Outline: (§1)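 Fluorescence-based TRPA1 antagonist assay with the agonist as the stimulus: Ca2+ for line 1 and Zn2+ for line 2. Results are reported as pIC50. Compounds with pIC50 > 5 were checked by automated electrophysiology on IonWorks to exclude autofluorescence artefacts. The IC50s from the two agonist formats were pooled and treated as one data set.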

[2] = molecular target: T1, Transient receptor potential cation channel subfamily A member 1; experiment: Antagonist activity at human TRPA1 expressed in HEK293 cells assessed as inhibition of Ca2+-induced intracellular calcium flux by FLIPR assay; type: functional, cell-based; outline: as §1
[3] = Metabolic stability in human microsomes assessed as glutathione adduct formation
[4] = Solubility of the compound in phosphate buffer at pH 7.4 by dried DMSO method; type: physicochemical
Outline: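 Measured by the 'dried DMSO' method in phosphate buffer at pH 7.4. Results are binned as low (<1–5 μM), medium (5–25 μM) or good (>25 μM).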

T1 sequence (O75762 whole entry): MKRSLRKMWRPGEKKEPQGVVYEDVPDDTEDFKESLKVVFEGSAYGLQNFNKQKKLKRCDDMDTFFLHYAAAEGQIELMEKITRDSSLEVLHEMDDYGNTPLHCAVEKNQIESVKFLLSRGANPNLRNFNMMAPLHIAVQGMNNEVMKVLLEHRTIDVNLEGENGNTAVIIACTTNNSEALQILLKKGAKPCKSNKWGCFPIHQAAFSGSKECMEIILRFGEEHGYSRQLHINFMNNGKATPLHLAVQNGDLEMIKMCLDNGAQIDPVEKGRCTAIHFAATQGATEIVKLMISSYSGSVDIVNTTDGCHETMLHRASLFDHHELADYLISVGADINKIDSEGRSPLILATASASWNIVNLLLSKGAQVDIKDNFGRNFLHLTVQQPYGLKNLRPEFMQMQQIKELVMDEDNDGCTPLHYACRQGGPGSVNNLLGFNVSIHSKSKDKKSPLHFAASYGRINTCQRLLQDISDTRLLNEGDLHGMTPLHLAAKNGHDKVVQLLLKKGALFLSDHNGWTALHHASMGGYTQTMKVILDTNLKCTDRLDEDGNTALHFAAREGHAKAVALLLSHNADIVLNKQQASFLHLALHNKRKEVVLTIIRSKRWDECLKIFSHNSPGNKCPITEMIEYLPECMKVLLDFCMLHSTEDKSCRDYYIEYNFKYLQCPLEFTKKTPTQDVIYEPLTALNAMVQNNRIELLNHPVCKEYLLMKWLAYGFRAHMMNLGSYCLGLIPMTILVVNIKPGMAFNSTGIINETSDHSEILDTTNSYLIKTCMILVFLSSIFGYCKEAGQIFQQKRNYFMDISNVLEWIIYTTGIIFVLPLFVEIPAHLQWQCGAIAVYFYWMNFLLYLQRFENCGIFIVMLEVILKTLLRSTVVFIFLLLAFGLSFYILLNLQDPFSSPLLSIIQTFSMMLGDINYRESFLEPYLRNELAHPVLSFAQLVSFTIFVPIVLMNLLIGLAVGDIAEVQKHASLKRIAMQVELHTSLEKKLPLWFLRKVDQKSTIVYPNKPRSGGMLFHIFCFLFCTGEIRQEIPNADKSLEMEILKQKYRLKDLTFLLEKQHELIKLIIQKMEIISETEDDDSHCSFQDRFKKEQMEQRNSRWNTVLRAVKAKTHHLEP

Row | SMILES | IC50 [1] [nM] | IC50 [2] [nM] | also measured
1 | C=CCN(CC=C)c1ccc(C(=O)C(NC(=O)c2ccccc2)C(C)C)cc1 (racemic) |  |  | pIC50 [1]: < 4.5; pIC50 [2]: inactive
2 | CC(C)C(NC(=O)c1ccccc1)C(=O)c1ccc(Cl)cc1 (racemic) | 1260 | 2510 | 
3 | CC(C)C(NC(=O)c1ccc(Cl)cc1F)C(=O)c1ccc(C#N)cc1 (stereo unspecified) | 3980 | 3160 | 
4 | CC(C)(C)C(NC(=O)c1ccccc1)C(=O)c1ccc(Cl)cc1 (stereo unspecified) | 398 | 1000 | 
5 | Cc1noc(-c2ccccc2)c1C(=O)NC(C(=O)c1ccc(C#N)cc1)C(C)C (stereo unspecified) | 3980 | 7940 | 
6 | CC(C)C(NC(=O)c1ccccc1C(F)(F)F)C(=O)c1ccc(C#N)cc1 (stereo unspecified) | 5010 | 3160 | 
7 | CC(C)C(NC(=O)OC(C)(C)C)C(=O)c1ccc(C#N)c(F)c1 (stereo unspecified) | 2000 | 1260 | 
8 | CCCC(NC(=O)c1ccccc1)C(=O)c1ccc(Cl)cc1 (stereo unspecified) |  |  | pIC50 [1]: inactive; pIC50 [2]: inactive
9 | CC(C)C(NC(=O)c1ccccc1)C(=O)c1cccc(Cl)c1 (racemic) |  |  | pIC50 [1]: < 4.5; pIC50 [2]: inactive
10 | CC(C)C(NC(=O)c1ccccc1)C(=O)c1ccc(Cl)cc1 (single isomer, unassigned; isomer 2) |  |  | pIC50 [1]: inactive; pIC50 [2]: inactive
11 | O=C(CNC(=O)c1ccccc1)c1ccc(Cl)cc1 |  |  | pIC50 [1]: inactive; pIC50 [2]: inactive
12 | CC(C)C(NC(=O)c1cc2ccccc2n1C)C(=O)c1ccc(C#N)cc1 (stereo unspecified) | 1580 | 3980 | 
13 | CC(C)C(NC(=O)c1cc(Cl)ccc1F)C(=O)c1ccc(C#N)cc1 (stereo unspecified) | 2000 |  | pIC50 [2]: inactive
14 | CC(C)C(NC(=O)c1ccccc1)C(=O)c1ccc(N)cc1 (racemic) |  |  | pIC50 [1]: inactive; pIC50 [2]: inactive
15 | CC(C)C(NC(=O)NC(C)(C)C)C(=O)c1ccc(Cl)cc1 (stereo unspecified) | 2510 | 2000 | 
16 | Cc1noc(C(C)C)c1C(=O)NC1C(=O)c2ccc(Cl)cc2CC1(C)C (stereo unspecified) |  |  | pIC50 [1]: inactive
17 | CC(C)C(NC(=O)c1ccccc1)C(=O)c1ccccc1 (racemic) |  |  | pIC50 [1]: < 4.5; pIC50 [2]: inactive
18 | CC(C)C(NC(=O)OC(C)(C)C)C(=O)c1ccc(Cl)cn1 (stereo unspecified) | 15800 | 5010 | 
19 | CC(C)C(NC(=O)c1cc(Cl)ccc1C(F)(F)F)C(=O)c1ccc([N+](=O)[O-])cc1 (stereo unspecified) | 10 |  | solubility kinetic [4]: < 1 µM
20 | CC(C)C(NC(=O)c1ccc(Cl)cc1Cl)C(=O)c1ccc(C#N)cc1 (stereo unspecified) | 2510 | 5010 | 
21 | CC(C)C(NC(=O)NCc1ccccc1)C(=O)c1ccc(C#N)cc1 (stereo unspecified) |  |  | pIC50 [1]: inactive; pIC50 [2]: inactive
22 | CC(C)C(NC(=O)c1ccccc1)C(=O)c1ccc(S(C)(=O)=O)cc1 (racemic) |  |  | pIC50 [1]: inactive; pIC50 [2]: inactive
23 | CC(C)C(NC(=O)c1cnn(C(C)(C)C)c1C(F)(F)F)C(=O)c1ccc2nonc2c1 (stereo unspecified) | 398 |  | 
24 | COc1ccc(C(=O)NC(C(=O)c2ccc(C#N)cc2)C(C)C)cc1 (stereo unspecified) | 6310 | 12600 | 
25 | O=C(NC1(C(=O)c2ccc(Cl)cc2)CCC1)c1ccccc1 |  |  | pIC50 [1]: inactive; pIC50 [2]: inactive
26 | CC(C)C(NC(=O)Nc1ccc(F)cc1)C(=O)c1ccc(C#N)cc1 (stereo unspecified) |  |  | pIC50 [1]: inactive; pIC50 [2]: inactive
27 | CC(C)C(NC(=O)N(C)C(C)(C)C)C(=O)c1ccc(Cl)cc1 (stereo unspecified) | 631 | 251 | 

Continued, in another order:

Row | IC50 [1] [nM] | IC50 [2] [nM] | SMILES | also measured
28 | 398 | 1000 | CC(C)C(NC(=O)c1ccccc1)C(=O)c1ccc(Cl)cc1 (single isomer, unassigned; isomer 1) | 
29 | 1260 | 7940 | CC(C)C(NC(=O)c1ccccc1)C(=O)c1ccc(Br)cc1 (racemic) | 
30 | 794 | 1000 | CC(C)C(NC(=O)OC(C)(C)C)C(=O)c1ccc(Cl)cc1 (stereo unspecified) | 
31 | 2000 | 2000 | O=C(NC(C(=O)c1ccc(Cl)cc1)C1CC1)c1ccccc1 (stereo unspecified) | 
32 | 1000 | 2000 | CCCCCCCCCC(=O)NC(C(=O)c1ccc(C#N)cc1)C(C)C (stereo unspecified) | 
33 | 2000 | 1580 | Cc1noc(C(C)C)c1C(=O)NC(C(=O)c1ccc(C#N)cc1)C(C)C (stereo unspecified) | 
34 | 501 | 1000 | CC(C)C(NC(=O)c1cnoc1C(C)(C)C)C(=O)c1ccc(C#N)cc1 (stereo unspecified) | 
35 | 5010 | 5010 | CC(C)C(NC(=O)N1CCc2ccccc2C1)C(=O)c1ccc(C#N)cc1 (stereo unspecified) | Stability [3]: Unstable
36 |  | 3160 | CC(C)C(C)(NC(=O)c1ccccc1)C(=O)c1ccc(Cl)cc1 (stereo unspecified) | pIC50 [1]: inactive
37 | 200 |  | Cc1noc(C(C)C)c1C(=O)NC(C(=O)c1ccc(C#N)c(F)c1)C(C)(C)C (stereo unspecified) | solubility kinetic [4]: 80 µM (≈ 30.8 µg/mL)
38 |  | 398 | CC(C)C(NC(=O)c1ccc(Cl)cc1)C(=O)c1ccc(C#N)cc1 (stereo unspecified) | 
39 | 7940 | 5010 | CC(C)C(NC(=O)c1ccccc1)C(=O)c1ccc(F)cc1 (racemic) | 
40 | 251 | 316 | CC(C)C(NC(=O)c1ccccc1)C(=O)c1ccc([N+](=O)[O-])cc1 (racemic) | 
41 | 2510 | 6310 | CC(C)C(NC(=O)OC(C)(C)C)C(=O)c1ccc(C#N)cc1 (stereo unspecified) | 
42 |  | 3980 | CC(C)C(NC(=O)N(C)C(C)(C)C)C(=O)c1ccc(C#N)cc1 (stereo unspecified) | 
43 |  | 3980 | CC(C)C(NC(=O)c1ccccc1)C(=O)c1ccc(Cl)c(Cl)c1 (racemic) | 
44 |  | 3980 | CC(C)C(NC(=O)c1ccccc1)C(=O)c1ccc(C#N)cc1 (racemic) | solubility kinetic [4]: 150 µM (≈ 46 µg/mL)
45 | 316 | 398 | CC(C)C(NC(=O)c1cc(C(F)(F)F)ccc1Cl)C(=O)c1ccc(C#N)cc1 (stereo unspecified) | 
